KDM4C inh: inhibitors of human demethylase GASC-1 KDM4C; hit rate 0.15% among 96,000; inhibition, % at 12.5 µM; Q9H3R0; GST-KDM4C 2-372, H3K9me3 peptide, LANCE TR-FRET;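 active = mean replicate inhibition above about 25%, with at least 55% of replicates also reaching it, limit read from the data, passing the limit was not always enough; inconclusive = only one of those two conditions met; inactive = neither condition met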
Target sequence (Q9H3R0 2-372 limits assumed): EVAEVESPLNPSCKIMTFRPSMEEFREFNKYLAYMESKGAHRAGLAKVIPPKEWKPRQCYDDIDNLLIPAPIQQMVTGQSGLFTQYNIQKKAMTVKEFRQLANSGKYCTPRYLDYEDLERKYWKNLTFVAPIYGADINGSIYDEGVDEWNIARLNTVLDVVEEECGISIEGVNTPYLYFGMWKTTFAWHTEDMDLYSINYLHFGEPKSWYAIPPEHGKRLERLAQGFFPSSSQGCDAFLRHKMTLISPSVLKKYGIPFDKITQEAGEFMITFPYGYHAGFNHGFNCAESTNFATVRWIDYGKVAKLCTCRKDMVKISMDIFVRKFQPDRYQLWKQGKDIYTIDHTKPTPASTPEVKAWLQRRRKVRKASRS
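System – N-terminal GST-fused human GASC-1 (KDM4C) fragment, residues 2-372 · Input – enzyme final amount 10 nM · Technique – LANCE TR-FRET, Eu antibody, ULight-streptavidin, EDTA, ex 340 nm, em 618/671 nm · Medium – HEPES buffer, pH 7.5, plus ascorbate · Incubation – enzyme reaction 30 min, then detection 60 min, both room temperature · Reagent – H3K9me3 peptide with Fe(II)/2OG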
T cruzi growth-1: inhibitors of T. cruzi proliferation; T. cruzi beta-gal in NIH3T3, GalScreen luminescence, 90 h; inhibition, % at 8.34 µM; hit rate 5.9% among 77,000;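 active = mean inhibition above about 93%, with at least 55% of replicates each passing it, limit read from the data, passing the limit was not always enough; inconclusive = only one of those two conditions holds; inactive = neither condition holds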
IDH1 mut inh: IDH1 R132H (human) inhibition; O75874; hit rate 0.18% among 70,000; inhibition, % at 10 µM; IDH1 R132H reductase, diaphorase/resazurin fluorescence, 60 min; in the data active = inhibition above about 34%; inconclusive = no clear call, values can overlap the other calls; inactive = below about 11%
Target sequence (O75874 whole entry R132H): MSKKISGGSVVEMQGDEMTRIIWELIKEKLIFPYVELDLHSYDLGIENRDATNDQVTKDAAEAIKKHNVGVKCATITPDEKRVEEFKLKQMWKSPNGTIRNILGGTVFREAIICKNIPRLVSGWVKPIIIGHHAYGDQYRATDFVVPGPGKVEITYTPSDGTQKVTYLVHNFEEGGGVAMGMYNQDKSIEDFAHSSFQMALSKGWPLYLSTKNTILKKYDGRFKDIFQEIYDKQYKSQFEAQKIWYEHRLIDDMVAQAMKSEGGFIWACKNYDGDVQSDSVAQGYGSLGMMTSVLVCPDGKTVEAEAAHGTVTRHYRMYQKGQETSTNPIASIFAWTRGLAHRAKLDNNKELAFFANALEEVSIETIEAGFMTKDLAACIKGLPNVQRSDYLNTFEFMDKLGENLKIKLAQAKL
Pf Dd2 growth: P. falciparum Dd2 growth inhibition | SYBR Green, 72 h; hits give low values | activity change, % at 10 µM | hit rate 2.3% among 94,000; in the data active = activity change below about -80%; inconclusive = no clear call, values can overlap the other calls
T cruzi growth-2: blocks T. cruzi growth in NIH3T3 host cells. inhibition, % at 8.35 µM. shares compounds with T cruzi growth-1. hit rate 72% among 5,600. AID 651739. T. cruzi beta-gal in NIH3T3, GalScreen luminescence, 90 h;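 active = mean replicate inhibition above about 95% and at least 55% of replicates individually reaching it, limit read from the data; inconclusive = only one of the two criteria is met; inactive = neither criterion is met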
T cruzi growth-3: inhibitors of T. cruzi proliferation; shares compounds with T cruzi growth-1; T. cruzi beta-gal in NIH3T3, GalScreen luminescence, 90 h; inhibition, % at 2.09 µM; hit rate 21% among 5,600; AID 651740;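 active = mean inhibition above about 95%, with at least 55% of replicates also reaching it, limit read from the data; inconclusive = meets just one of the two conditions; inactive = meets neither condition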
3T3 cytotox: kills mouse NIH/3T3 fibroblasts; shares compounds with T cruzi growth-1; NIH/3T3 viability, CellTiter-Glo ATP luminescence, 90 h; cytotoxicity (signal decrease), % at 8.35 µM; hit rate 14% among 5,600; AID 651742;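 active = mean signal decrease across replicates above about 35% based on untreated-well scatter, with enough replicates individually passing, limit read from the data; inconclusive = no rule stated though some were filed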
3T3 cytotox 2: NIH/3T3 (mouse) viability loss | shares compounds with T cruzi growth-1 | inhibition, % at 24.9 µM | NIH/3T3 viability, CellTiter-Glo ATP luminescence, 90 h | AID 651744 | hit rate 56% among 5,600;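 active = mean loss of cell viability signal at or above a set limit, and enough replicates individually reaching it; inconclusive = meets only the mean limit or only the replicate share; inactive = meets neither condition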
Of the large screens only hits and unclear results are named; the others gave an inactive call (follow-up assays come after a bar, where shown). This is a sample that favours compounds with a hit; in the whole collection about 5.8% have one here.

COc1cccc(NC(=O)N(C)C[C@H]2Oc3ncc(C#Cc4ccc(F)cc4)cc3C(=O)N([C@@H](C)CO)C[C@@H]2C)c1	T cruzi growth-1 121.0 (no result: IDH1 mut inh) | T cruzi growth-2 105.8 | T cruzi growth-3 100.1 | 3T3 cytotox inactive | 3T3 cytotox 2 37.6
Cc1ccc(-c2ccc3c(c2)O[C@H](CN(C)Cc2ccncc2)[C@@H](C)CN([C@H](C)CO)S3(=O)=O)cc1	T cruzi growth-1 122.2, Pf Dd2 growth -89.5 | T cruzi growth-2 99.1 | T cruzi growth-3 102.7 | 3T3 cytotox 75.5 | 3T3 cytotox 2 104.6
CC(C)NC(=O)Nc1cccc2c1O[C@@H](CN(C)CC1CCCCC1)[C@@H](C)CN([C@H](C)CO)C2=O	none (no result: IDH1 mut inh)
COc1ccc(-c2ccc([C@H]3[C@H](CO)N4CCCCN(C(=O)c5ccc6c(c5)OCO6)C[C@@H]34)cc2)cc1	T cruzi growth-1 110.7 (no result: IDH1 mut inh) | T cruzi growth-2 100.3 | T cruzi growth-3 inactive | 3T3 cytotox inactive | 3T3 cytotox 2 90.4
O=C(C1CCCC1)N1CCCCN2[C@H](CO)[C@H](c3ccc(-c4cccc(F)c4)cc3)[C@H]2C1	T cruzi growth-1 118 (no result: KDM4C inh, IDH1 mut inh) | T cruzi growth-2 108 | T cruzi growth-3 inactive | 3T3 cytotox inactive | 3T3 cytotox 2 102
C[C@@H]1CN([C@H](C)CO)S(=O)(=O)c2ccc(C#CC3CC3)cc2O[C@H]1CN(C)C(=O)c1ccncc1	none
CC(C)NC(=O)Nc1ccc2c(c1)C(=O)N([C@H](C)CO)C[C@H](C)[C@@H](CN(C)C(=O)Nc1ccccc1)OCCCC[C@H](C)O2	none
C[C@H](CO)N1C[C@H](C)[C@@H](CN(C)Cc2cccnc2)Oc2cc(C#CC3CCCC3)ccc2S1(=O)=O	T cruzi growth-1 96 (no result: IDH1 mut inh) | T cruzi growth-2 102 | T cruzi growth-3 109 | 3T3 cytotox inactive | 3T3 cytotox 2 105
C[C@H](CO)N1C[C@H](C)[C@H](CN(C)Cc2ccncc2)Oc2c(NC(=O)c3ccncc3)cccc2C1=O	none
C[C@@H]1CCCCO[C@@H](CN(C)Cc2ccc(Cl)c(Cl)c2)[C@@H](C)CN([C@H](C)CO)C(=O)c2cc(NC(=O)CCC(F)(F)F)ccc2O1	T cruzi growth-1 inconclusive (no result: KDM4C inh, IDH1 mut inh) | T cruzi growth-2 108 | T cruzi growth-3 inactive | 3T3 cytotox inactive | 3T3 cytotox 2 inactive
CCNC(=O)Nc1ccc2c(c1)C(=O)N(C)[C@H]1CC[C@@H](CC(=O)NCc3ccccc3F)O[C@@H]1CO2	none (no result: IDH1 mut inh)
C[C@@H]1CCCCO[C@@H](CN(C)Cc2ccc3c(c2)OCO3)[C@@H](C)CN([C@@H](C)CO)C(=O)c2cc(NS(=O)(=O)c3ccc(F)cc3)ccc2O1	T cruzi growth-1 114.6 (no result: IDH1 mut inh) | T cruzi growth-2 101.8 | T cruzi growth-3 inactive | 3T3 cytotox inactive | 3T3 cytotox 2 93.6
C[C@@H]1CCCCO[C@@H](CN(C)Cc2ccc3c(c2)OCO3)[C@H](C)CN([C@@H](C)CO)C(=O)c2cc(NC(=O)Nc3ccc4c(c3)OCO4)ccc2O1	T cruzi growth-1 103 (no result: IDH1 mut inh) | T cruzi growth-2 99 | T cruzi growth-3 inactive | 3T3 cytotox inactive | 3T3 cytotox 2 inactive
Cc1noc(C)c1S(=O)(=O)Nc1ccc2c(c1)C(=O)N([C@H](C)CO)C[C@@H](C)[C@H](CN(C)C(=O)Nc1ccc(F)cc1)O2	none
CCCNC(=O)C[C@H]1C[C@@H]2c3cc(NC(=O)Nc4ccc(OC)cc4)ccc3O[C@@H]2[C@H](CO)O1	none
C[C@H]1CCCCO[C@H](CN(C)S(=O)(=O)c2ccccc2)[C@@H](C)CN([C@@H](C)CO)C(=O)c2cc(NS(=O)(=O)c3ccc(Cl)cc3)ccc2O1	T cruzi growth-1 113.8 (no result: IDH1 mut inh) | T cruzi growth-2 103.2 | T cruzi growth-3 inactive | 3T3 cytotox inactive | 3T3 cytotox 2 inactive
C[C@@H]1CN([C@@H](C)CO)C(=O)Cc2cc(NS(=O)(=O)c3ccc(F)cc3)ccc2O[C@H]1CN(C)Cc1ccccc1	T cruzi growth-1 114 | T cruzi growth-2 111 | T cruzi growth-3 inactive | 3T3 cytotox inactive | 3T3 cytotox 2 inconclusive
Cc1ccc(S(=O)(=O)Nc2ccc3c(c2)C(=O)N([C@@H](C)CO)C[C@@H](C)[C@@H](CN(C)Cc2ccccc2)OCCCC[C@@H](C)O3)cc1	T cruzi growth-1 inconclusive (no result: IDH1 mut inh) | T cruzi growth-2 inactive | T cruzi growth-3 inactive | 3T3 cytotox inactive | 3T3 cytotox 2 105
C[C@H](CO)N1C[C@H](C)[C@H](CN(C)Cc2ccccc2)OCCCC[C@H](C)Oc2ccc(NS(=O)(=O)c3ccc(F)cc3)cc2C1=O	KDM4C inh 59, T cruzi growth-1 inconclusive (no result: IDH1 mut inh) | T cruzi growth-2 113 | T cruzi growth-3 inactive | 3T3 cytotox inactive | 3T3 cytotox 2 92
CN1C(=O)c2cc(NS(=O)(=O)c3ccc(Cl)cc3)ccc2OC[C@H]2O[C@@H](CC(=O)N3CCc4ccccc4C3)CC[C@@H]21	T cruzi growth-1 113 (no result: IDH1 mut inh) | T cruzi growth-2 104 | T cruzi growth-3 inactive | 3T3 cytotox inactive | 3T3 cytotox 2 71
COc1ccc(CN(C)C[C@H]2OCCCC[C@H](C)Oc3ccc(NS(=O)(=O)c4ccc(Cl)cc4)cc3C(=O)N([C@@H](C)CO)C[C@@H]2C)cc1	T cruzi growth-1 inconclusive | T cruzi growth-2 101 | T cruzi growth-3 inactive | 3T3 cytotox inactive | 3T3 cytotox 2 104
COc1cccc(NC(=O)N(C)C[C@H]2Oc3ncc(C#Cc4ccccc4)cc3C(=O)N([C@H](C)CO)C[C@@H]2C)c1	T cruzi growth-1 110.4 (no result: KDM4C inh) | T cruzi growth-2 108.4 | T cruzi growth-3 inactive | 3T3 cytotox inconclusive | 3T3 cytotox 2 27.6
O=C(c1ccc2c(c1)OCO2)N1CCCCN2[C@H](C1)[C@H](c1ccc(-c3ccccc3)cc1)[C@@H]2CO	none (no result: IDH1 mut inh)
COc1ccc2c3c(n(C)c2c1)[C@H](CO)N(C(=O)C1CCCC1)CC31CN(C)C1	none (no result: T cruzi growth-1, IDH1 mut inh)
N#C[C@@H]1[C@H](c2ccccc2-c2ccccc2F)[C@H](CO)N1C(=O)C1CC1	none (no result: T cruzi growth-1, IDH1 mut inh)
COc1cccc(NC(=O)N(C)C[C@H]2Oc3ncc(C#Cc4ccccc4)cc3C(=O)N([C@H](C)CO)C[C@H]2C)c1	none (no result: KDM4C inh, IDH1 mut inh)
C[C@H](CO)N1C[C@H](C)[C@@H](CN(C)C(=O)Nc2cccc(Cl)c2Cl)OCc2ccccc2-c2c(n(C)c3ccccc23)C1=O	none (no result: T cruzi growth-1, IDH1 mut inh)
CCC(=O)Nc1ccc2c(c1)C(=O)N(C)C[C@H](OC)[C@@H](C)CN(C(=O)c1ccc(F)cc1)[C@H](C)CO2	none
